In the first assay the target is T1, C-C chemokine receptor type 2 (Homo sapiens, UniProt P41597). The assay is described as follows: Displacement of [125I]MCP-1 from human CCR2 expressed in monocytes 1 uM. The class given is cell-based.
Target sequence in this assay (P41597 whole entry, looked up): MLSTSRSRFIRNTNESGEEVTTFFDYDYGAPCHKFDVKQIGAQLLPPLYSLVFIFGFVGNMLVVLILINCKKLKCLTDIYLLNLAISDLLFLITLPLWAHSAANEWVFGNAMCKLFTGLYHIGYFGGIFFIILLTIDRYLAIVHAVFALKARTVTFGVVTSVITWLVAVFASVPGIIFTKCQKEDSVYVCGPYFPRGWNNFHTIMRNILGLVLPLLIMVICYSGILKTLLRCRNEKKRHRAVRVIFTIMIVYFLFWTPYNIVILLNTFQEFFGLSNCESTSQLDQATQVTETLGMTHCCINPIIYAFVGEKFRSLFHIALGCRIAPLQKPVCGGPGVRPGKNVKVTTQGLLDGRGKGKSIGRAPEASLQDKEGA
In turn, `Nc1nc(C(CCN2CCCCC2)C(=O)NCc2cc(C(F)(F)F)cc(C(F)(F)F)c2)cs1` (configuration not stated) showed an inhibition of 75%.

The target in another assay is C-C chemokine receptor type 2 (Mus musculus, UniProt P51683). Description: Displacement of [125I]MCP1 from mouse CCR2 expressed in monocytes. The class given is cell-based.
Chain of C-C chemokine receptor type 2 (Mus musculus, UniProt P51683) (P51683 whole entry): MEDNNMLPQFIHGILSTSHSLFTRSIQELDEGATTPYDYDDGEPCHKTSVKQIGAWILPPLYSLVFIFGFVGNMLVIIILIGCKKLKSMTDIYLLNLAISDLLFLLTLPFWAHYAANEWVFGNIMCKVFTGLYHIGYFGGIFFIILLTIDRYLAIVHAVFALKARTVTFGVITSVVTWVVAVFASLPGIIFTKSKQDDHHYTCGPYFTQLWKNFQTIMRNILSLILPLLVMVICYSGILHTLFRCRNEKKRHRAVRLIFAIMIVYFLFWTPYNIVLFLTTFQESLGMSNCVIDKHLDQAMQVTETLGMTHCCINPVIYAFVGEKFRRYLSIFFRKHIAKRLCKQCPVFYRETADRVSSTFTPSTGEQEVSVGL
For the molecule `C[C@H]1CN(CCC(C(=O)NCc2cc(C(F)(F)F)cc(C(F)(F)F)c2)c2csc(NC(=O)C3Cc4ccccc43)n2)CC[C@]12C=Cc1ccccc12` (some centres not stated), the IC50 was found to be 111 nM. On the same count and under the same terms, to `C[C@H]1CN(CCC(C(=O)NCc2cc(C(F)(F)F)cc(C(F)(F)F)c2)c2csc(NC(=O)Cc3ccccc3)n2)CC[C@]12C=Cc1ccccc12` (some centres not stated) belongs 165 nM; to `C[C@H]1CN(CCC(C(=O)NCc2cc(C(F)(F)F)cc(C(F)(F)F)c2)c2csc(NC(=O)Cc3ccccn3)n2)CC[C@]12C=Cc1ccccc12` (some centres not stated), 79 nM. The same measure, in the same setting: the result for `C[C@H]1CN(CCC(C(=O)NCc2cc(C(F)(F)F)cc(C(F)(F)F)c2)c2csc(NC(=O)Cc3cccs3)n2)CC[C@]12C=Cc1ccccc12` (some centres not stated) reads 81 nM; that for `CC(C(=O)Nc1nc(C(CCN2CC[C@]3(C=Cc4ccccc43)[C@@H](C)C2)C(=O)NCc2cc(C(F)(F)F)cc(C(F)(F)F)c2)cs1)c1ccccc1` (some centres not stated), 517 nM.

As to `C[C@H]1CN(CCC(C(=O)NCc2cc(C(F)(F)F)cc(C(F)(F)F)c2)c2csc(NC(=O)c3ccccc3)n2)CC[C@]12C=Cc1ccccc12` (some centres not stated), the concentration for half-maximal inhibition (IC50) was determined as 952 nM.

In turn, `C[C@H]1CN(CCC(C(=O)NCc2cc(C(F)(F)F)cc(C(F)(F)F)c2)c2csc(NC(=O)c3cccnc3)n2)CC[C@]12C=Cc1ccccc12` (some centres not stated) displayed an IC50 of 186 nM.

A further assay concerns the target T1, C-C chemokine receptor type 2. The assay is described as follows: Displacement of [125I]MCP1 from human CCR2 expressed in monocytes. The class given is cell-based. The method in brief: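 Human CCR2 binding was read as inhibition of 125I-MCP-1 binding to monocyte cells stably transfected with CCR2. The assay was run in the presence of 0.5% BSA, using membranes of these cells.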
Target sequence in this assay (P41597 whole entry): as the sequence (P41597 whole entry, looked up) above
Molecule `CNC(=O)Nc1nc([C@@H](CCN2CCC(c3ccccc3)CC2)C(=O)NCc2cc(C(F)(F)F)cc(C(F)(F)F)c2)cs1` showed an IC50 of 30 nM. Same read-out and setting: to `C[C@H]1CN(CCC(C(=O)NCc2cc(C(F)(F)F)cc(C(F)(F)F)c2)c2csc(NC(=O)C3Cc4ccccc43)n2)CC[C@]12C=Cc1ccccc12` (some centres not stated) belongs 36 nM; to `CC(C)(C)OC(=O)Nc1nc([C@@H](CCN2CCC(c3ccccc3)CC2)C(=O)NCc2cc(C(F)(F)F)cc(C(F)(F)F)c2)cs1`, 13.3 nM; to `CC(C)C(=O)Nc1nc(C(CCN2CCC(c3ccccc3)CC2)C(=O)NCc2cc(C(F)(F)F)cc(C(F)(F)F)c2)cs1` (configuration not stated), 7.4 nM. The molecule `CC(=O)Nc1nc(C(CCN2CCN(c3ccccc3C)CC2)C(=O)NCc2cc(C(F)(F)F)cc(C(F)(F)F)c2)cs1` (configuration not stated) yielded an IC50 of 14.5 nM. With `O=C(Nc1nc(C(CCN2CCC(c3ccccc3)CC2)C(=O)NCc2cc(C(F)(F)F)cc(C(F)(F)F)c2)cs1)C1CC1` (configuration not stated), the IC50 is 3.9 nM. Still for that read-out and setting: to `CC(=O)Nc1nc([C@@H](CCN2CCC(c3ccccc3)CC2)C(=O)NCc2cc(C(F)(F)F)cc(C(F)(F)F)c2)cs1` belongs 42 nM. Still for that read-out and setting: to `CN(C)C(=O)Nc1nc(C(CCN2CCC(c3ccccc3)CC2)C(=O)NCc2cc(C(F)(F)F)cc(C(F)(F)F)c2)cs1` (configuration not stated) belongs 2.3 nM; to `CNC(=O)Nc1nc(C(CCN2CCC(c3ccccc3)CC2)C(=O)NCc2cc(C(F)(F)F)cc(C(F)(F)F)c2)cs1` (configuration not stated), 3 nM; to `O=C(Nc1nc(C(CCN2CCC(c3ccccc3)CC2)C(=O)NCc2cc(C(F)(F)F)cc(C(F)(F)F)c2)cs1)c1ccccc1` (configuration not stated), 16 nM. The same measure, in the same setting: the result for `Nc1nc(C(CCN2CCC(c3ccc(F)cc3)CC2)C(=O)NCc2cc(C(F)(F)F)cc(C(F)(F)F)c2)cs1` (configuration not stated) reads 9.1 nM. Consider `C[C@H]1CN(CCC(C(=O)NCc2cc(C(F)(F)F)cc(C(F)(F)F)c2)c2csc(NC(=O)Cc3ccccc3)n2)CC[C@]12C=Cc1ccccc12` (some centres not stated), for which the IC50 is 19 nM. On the same count and under the same terms, the result for `CC(=O)Nc1nc(C(CCN2CCC(n3cnc4ccccc43)CC2)C(=O)NCc2cc(C(F)(F)F)cc(C(F)(F)F)c2)cs1` (configuration not stated) reads 3 nM. The same measure, in the same setting: the result for `CNC(=O)Nc1nc([C@H](CCN2CCC(c3ccccc3)CC2)C(=O)NCc2cc(C(F)(F)F)cc(C(F)(F)F)c2)cs1` reads 0.43 nM. Consider `Nc1nc(C(CCN2CCC(n3cnc4ccccc43)CC2)C(=O)NCc2cc(C(F)(F)F)cc(C(F)(F)F)c2)cs1` (configuration not stated), for which the IC50 stood at 28.6 nM. The same measure, in the same setting: to `C[C@H]1CN(CCC(C(=O)NCc2cc(C(F)(F)F)cc(C(F)(F)F)c2)c2csc(NC(=O)Cc3ccccn3)n2)CC[C@]12C=Cc1ccccc12` (some centres not stated) belongs 13 nM; to `O=CNc1nc(C(CCN2CCC(c3ccccc3)CC2)C(=O)NCc2cc(C(F)(F)F)cc(C(F)(F)F)c2)cs1` (configuration not stated), 4 nM. Turning to `C[C@H]1CN(CCC(C(=O)NCc2cc(C(F)(F)F)cc(C(F)(F)F)c2)c2csc(N)n2)CCC12C=Cc1ccccc12` (some centres not stated), the IC50 worked out at 1.3 nM. On the same count and under the same terms, to `COC(=O)Nc1nc(C(CCN2CCC(c3ccccc3)CC2)C(=O)NCc2cc(C(F)(F)F)cc(C(F)(F)F)c2)cs1` (configuration not stated) belongs 2.6 nM; to `CC(=O)Nc1nc([C@H](CCN2CCC(c3ccccc3)CC2)C(=O)NCc2cc(C(F)(F)F)cc(C(F)(F)F)c2)cs1`, 1.8 nM. The same measure, in the same setting: to `CC(=O)Nc1nc([C@@H](CCN2CCC3(C=Cc4ccccc43)CC2)C(=O)NCc2cc(C(F)(F)F)cc(C(F)(F)F)c2)cs1` belongs 6.5 nM; to `CC(=O)Nc1nc(C(CCN2CCN(c3ccc(F)cc3)CC2)C(=O)NCc2cc(C(F)(F)F)cc(C(F)(F)F)c2)cs1` (configuration not stated), 32.7 nM. As to `CC(=O)Nc1nc(C(CCN2CCC(c3ccc(F)cc3)CC2)C(=O)NCc2cc(C(F)(F)F)cc(C(F)(F)F)c2)cs1` (configuration not stated), the IC50 amounted to 1.8 nM. Still for that read-out and setting: to `N=C(N)Nc1nc(C(CCN2CCC(c3ccccc3)CC2)C(=O)NCc2cc(C(F)(F)F)cc(C(F)(F)F)c2)cs1` (configuration not stated) belongs 1.3 nM; to `Nc1nc(C(CCN2CCC3(C=Cc4ccccc43)CC2)C(=O)NCc2cc(C(F)(F)F)cc(C(F)(F)F)c2)cs1` (configuration not stated), 7.3 nM; to `CNC(=O)Nc1nc([C@@H](CCN2CCC3(C=Cc4ccccc43)CC2)C(=O)NCc2cc(C(F)(F)F)cc(C(F)(F)F)c2)cs1`, 5.8 nM. Still for that read-out and setting: to `CCC(=O)Nc1nc(C(CCN2CCC(c3ccccc3)CC2)C(=O)NCc2cc(C(F)(F)F)cc(C(F)(F)F)c2)cs1` (configuration not stated) belongs 3.5 nM; to `C[C@H]1CN(CCC(C(=O)NCc2cc(C(F)(F)F)cc(C(F)(F)F)c2)c2csc(NC(=O)Cc3cccs3)n2)CC[C@]12C=Cc1ccccc12` (some centres not stated), 23 nM; to `CC(C)(C)OC(=O)Nc1nc([C@H](CCN2CCC(c3ccccc3)CC2)C(=O)NCc2cc(C(F)(F)F)cc(C(F)(F)F)c2)cs1`, 14.3 nM. Same read-out and setting: to `CC(=O)Nc1nc(C(CCN2CCC3(C=Cc4ccccc43)CC2)C(=O)NCc2cc(C(F)(F)F)cc(C(F)(F)F)c2)cs1` (configuration not stated) belongs 1.7 nM; to `Nc1nc(C(CCN2CCC(c3ccccc3)CC2)C(=O)NCc2cc(C(F)(F)F)cc(C(F)(F)F)c2)cs1` (configuration not stated), 20 nM; to `CC(=O)Nc1nc(C(CCN2CCC3(C=Cc4ccccc43)[C@@H](C)C2)C(=O)NCc2cc(C(F)(F)F)cc(C(F)(F)F)c2)cs1` (some centres not stated), 3 nM. On to `COC(=O)Nc1nc([C@H](CCN2CCC(c3ccccc3)CC2)C(=O)NCc2cc(C(F)(F)F)cc(C(F)(F)F)c2)cs1`, for which the IC50 came to 3.5 nM.

In the case of `CS(=O)(=O)Nc1nc(C(CCN2CCC(c3ccccc3)CC2)C(=O)NCc2cc(C(F)(F)F)cc(C(F)(F)F)c2)cs1` (configuration not stated), the IC50 turned out to be 36 nM. On the same count and under the same terms, the result for `Nc1nc([C@H](CCN2CCC(c3ccccc3)CC2)C(=O)NCc2cc(C(F)(F)F)cc(C(F)(F)F)c2)cs1` reads 13.3 nM; that for `CC(C(=O)Nc1nc(C(CCN2CC[C@]3(C=Cc4ccccc43)[C@@H](C)C2)C(=O)NCc2cc(C(F)(F)F)cc(C(F)(F)F)c2)cs1)c1ccccc1` (some centres not stated), 74 nM. The same measure, in the same setting: the result for `CNC(=O)Nc1nc([C@H](CCN2CCC3(C=Cc4ccccc43)CC2)C(=O)NCc2cc(C(F)(F)F)cc(C(F)(F)F)c2)cs1` reads 0.8 nM; that for `C[C@H]1CN(CCC(C(=O)NCc2cc(C(F)(F)F)cc(C(F)(F)F)c2)c2csc(NC(=O)c3ccccc3)n2)CC[C@]12C=Cc1ccccc12` (some centres not stated), 17 nM. On the same count and under the same terms, to `CC(C)(C)C(=O)Nc1nc(C(CCN2CCC(c3ccccc3)CC2)C(=O)NCc2cc(C(F)(F)F)cc(C(F)(F)F)c2)cs1` (configuration not stated) belongs 18 nM; to `CC(=O)Nc1nc([C@H](CCN2CCC3(C=Cc4ccccc43)CC2)C(=O)NCc2cc(C(F)(F)F)cc(C(F)(F)F)c2)cs1`, 1.4 nM.

On to `CC(=O)Nc1nc(C(CCN2CCCCC2)C(=O)NCc2cc(C(F)(F)F)cc(C(F)(F)F)c2)cs1` (configuration not stated), for which the IC50 amounted to 13 nM.

In turn, `O=C(NCc1cc(C(F)(F)F)cc(C(F)(F)F)c1)[C@H](CCN1CCC(c2ccccc2)CC1)c1cscn1` registered an IC50 of 229 nM.

`Cc1ccccc1N1CCN(CCC(C(=O)NCc2cc(C(F)(F)F)cc(C(F)(F)F)c2)c2csc(N)n2)CC1` (configuration not stated) returned an IC50 of 183 nM. In turn, `C[C@H]1CN(CCC(C(=O)NCc2cc(C(F)(F)F)cc(C(F)(F)F)c2)c2csc(NC(=O)c3cccnc3)n2)CC[C@]12C=Cc1ccccc12` (some centres not stated) gave an IC50 of 14 nM.

For the origin of these results see ChEMBL document CHEMBL1143782, “Alpha-aminothiazole-gamma-aminobutanoic amides as potent, small molecule CCR2 receptor antagonists” (Bioorg Med Chem Lett, 2007).
